Source: ChEMBL document CHEMBL1141246, “Transformations of manool. tri- and tetracyclic norditerpenoids with in vitro activity against Plasmodium falciparum” (J Nat Prod, 2007)
In brackets after ≈: the same amount, converted by molar mass.

What was measured:
[1] = test system: Plasmodium falciparum; assay: Antiparasitic activity against Plasmodium falciparum 3D7 after 48 hrs; format: functional, organism-based; conditions: 3D7, 48 h
Procedure, shortened: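 P. falciparum 3D7 cultures diluted with fresh medium and erythrocytes to 2% parasitemia, 2% hematocrit. Serial compound dilutions added and plates held 48 h at 37 °C. Viability read as parasite lactate dehydrogenase activity, relative to solvent controls with 0.5% DMSO.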

[2] = Effect on erythrocyte shape in human erythrocytes assessed as echinocytes at 100 ug/mL after 48 hrs; format: ADME, cell-based
Procedure, shortened: (§1)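 Fresh erythrocytes at 2% hematocrit incubated 48 h in parasite culture medium alone or with compound. Suspensions then wet-mounted under coverslips and examined at once by phase-contrast microscopy with a 100× oil objective; Giemsa-stained thin smears were also examined. Percent stomatocytes, echinocytes and knizocytes scored using shape definitions of Lim et al.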

[3] = Hemolytic activity in human erythrocytes at 100 ug/mL after 48 hrs relative to 0.2% saponin; format: ADME, cell-based, Erythrocyte; conditions: read-out: Activity
Procedure, shortened: (§2)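 Uninfected normal erythrocytes at 2% hematocrit incubated 48 h with compound dilutions in duplicate plates. Cells pelleted at 200g for 3 min, and hemoglobin in the supernatant read by absorbance at 405 nm. Percent hemolysis calculated against 0.2% saponin.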

[4] = Effect on erythrocyte shape in human erythrocytes assessed as stomatocytes at 50 ug/mL after 48 hrs; format: ADME, cell-based; procedure, shortened: as §1
[5] = Effect on erythrocyte shape in human erythrocytes assessed as echinocytes at 50 ug/mL after 48 hrs; format: ADME, cell-based; procedure, shortened: as §1
[6] = Effect on erythrocyte shape in human erythrocytes assessed as stomatocytes at 100 ug/mL after 48 hrs; format: ADME, cell-based; procedure, shortened: as §1
[7] = Hemolytic activity in human erythrocytes at 200 ug/mL after 48 hrs relative to 0.2% saponin; format: ADME, cell-based, Erythrocyte; conditions: read-out: Activity; procedure, shortened: as §2
[8] = Effect on erythrocyte shape in human erythrocytes assessed as […] and stomatocytes at 100 ug/mL after 48 hrs; format: ADME, cell-based; procedure, shortened: as §1

C=C[C@@]1(C)CCC2[C@@](O)(CC[C@H]3C(C)(C)[C@@H](O)CC[C@]23C)C1 (stereo partly specified)
IC50 [1]: 7 µg/mL (≈ 22.8 µM)

C=C[C@@]1(O)CC[C@H]2[C@@](O)(CC[C@H]3C(C)(C)CCC[C@@]32C)C1
Activity [2]: 2%
hemolysis at 48 h, 100 ug/mL [3]: 0.6%
Activity [4]: 1%
Activity [5]: 3%
Activity [6]: 1%
hemolysis at 48 h, 200 ug/mL [7]: 0.2%
IC50 [1]: 10.7 µg/mL (≈ 36.6 µM)

CC1(C)CCC[C@@]2(C)[C@H]1CC[C@@]1(O)CC(CCO)CC[C@@H]12 (stereo partly specified)
Activity [2]: 2%
hemolysis at 48 h, 100 ug/mL [3]: 0%
Activity [4]: 1%
Activity [5]: 3%
Activity [6]: 3%
hemolysis at 48 h, 200 ug/mL [7]: 5%
IC50 [1]: 13.3 µg/mL (≈ 45.2 µM)

CCOC(=O)/C=C1\CC[C@H]2[C@@](O)(CC[C@H]3C(C)(C)CCC[C@@]32C)C1
Activity [2]: 0%
hemolysis at 48 h, 100 ug/mL [3]: 3%
Activity [4]: 2%
Activity [5]: 2%
Activity [6]: 8%
hemolysis at 48 h, 200 ug/mL [7]: 17%
IC50 [1]: 5.7 µg/mL (≈ 17 µM)

C=C[C@@]1(C)CCC2=C(CC[C@H]3C(C)(C)[C@@H](O)CC[C@]23C)C1
IC50 [1]: 7 µg/mL (≈ 24.3 µM)

C=C[C@]1(C)C=C2CC[C@H]3C(C)(CO)[C@@H](O)CC[C@]3(C)[C@H]2CC1 (stereo partly specified)
IC50 [1]: 7 µg/mL (≈ 23 µM)

C=C[C@@]1(C)CCC2=C(C1)C(=O)C[C@H]1C(C)(CO)[C@@H](O)CC[C@]21C (stereo partly specified)
IC50 [1]: 7 µg/mL (≈ 22 µM)

CCOC(=O)/C=C1/CC[C@H]2[C@@](O)(CC[C@H]3C(C)(C)CCC[C@@]32C)C1
Activity [2]: 0%
Activity [8]: 17%
hemolysis at 48 h, 100 ug/mL [3]: 9%
Activity [4]: 11%
Activity [5]: 0%
hemolysis at 48 h, 200 ug/mL [7]: 34%
IC50 [1]: 3.9 µg/mL (≈ 11.7 µM)

CC1(C)CCC[C@@]2(C)[C@H]1CC[C@@]1(O)C/C(=C\CO)CC[C@@H]12
Activity [2]: 0%
hemolysis at 48 h, 100 ug/mL [3]: 2%
Activity [4]: 5%
Activity [5]: 1%
Activity [6]: 64%
hemolysis at 48 h, 200 ug/mL [7]: 102%
IC50 [1]: 10.6 µg/mL (≈ 36.2 µM)

CCO[C@@]12CC[C@H]3[C@@](CC[C@H]4C(C)(C)CCC[C@@]43C)(C1)OC(=O)C2
Activity [2]: 9%
hemolysis at 48 h, 100 ug/mL [3]: 0%
Activity [4]: 1%
Activity [5]: 2%
Activity [6]: 0%
hemolysis at 48 h, 200 ug/mL [7]: 0%
IC50 [1]: 19.6 µg/mL (≈ 58.6 µM)
